Data set [1] is described as follows: In vitro for cytotoxicity in MT-4 lymphocytes in the absence of HIV infection. In kind it is cell-based, MT4. As to conditions: human. A digest of the protocol:
(§1)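 Uninfected MT-4 lymphocytes were cultured with compound. CC50 is the concentration at which 50% of cells remain viable.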

The nature of data set [2]: % bioavailability in rat after oral dose (10 mg/kg) 0 - 6 h. In kind it is ADME, organism-based. As to conditions: in vivo. A digest of the protocol: (§2)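 Rats in groups of eight: four dosed 5 mg/kg intravenously, four 10 mg/kg orally. Dosing solutions were 5 mg/mL in 20% ethanol/5% glucose in water with 2 molar equiv HCl (1 equiv HCl or 2 equiv methanesulfonic acid for some). Terminal t1/2 from the IV arm (n = 4). Cmax was the peak plasma level after oral dosing (n = 4). Bioavailability was AUCoral/2 × AUCiv over 0-6 h.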

The test system of data set [3] is Human immunodeficiency virus 1. The data set is described as follows: In vitro for inhibition of cytopathic effect of HIV-1 3B in MT-4 lymphocytes. In kind it is functional, organism-based. A digest of the protocol: (§3)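 MT-4 lymphocytes were infected with HIV-1 3B at an MOI of either 0.001 or 0.032 tissue culture infective dose per cell. EC50 is the concentration preventing 50% of viral cytopathic effect, from a single triplicate assay. No effect means no activity up to 100 μM or up to the cytotoxic concentration.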

Data set [4] can be described thus: Cmax in rat plasma after oral dose (10 mg/kg). In kind it is ADME, organism-based. Also noted: dose 10 mg/kg, route oral. A digest of the protocol:
as §2

Data set [5] can be described thus: Estimated solubility (buffer pH 7.4). It is filed as ADME. To be noted: read-out: S. A digest of the protocol:
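Solubility was estimated in pH 7.4 phosphate buffer.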

The nature of data set [6]: t1/2 in rats after IV dose (5 mg/kg). In kind it is ADME, organism-based. As to conditions: rat, in vivo. A digest of the protocol:
as §2

Data set [7] deals with Human immunodeficiency virus type 1 protease (Human immunodeficiency virus 1, UniProt Q72874). The data set is described as follows: Inhibition of purified recombinant HIV-1 protease in a fluorogenic assay. A digest of the protocol:
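Purified recombinant HIV-1 protease, with cleavage of the fluorogenic substrate DABCYL-[…]-Pro-Ile-Val-Gln-EDANS as read-out. Value is the inhibitor concentration giving 50% inhibition of protease activity.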

The subject of data set [8] is MT4. The data set is described as follows: Compound was tested in vitro for inhibition of cytopathic effect of HIV-1 3B in MT-4 lymphocytes; No effect. In kind it is functional, cell-based, Homo sapiens. A digest of the protocol: as §3
In general terms: Protection from cytopathic effect is a common read-out in antiviral testing.

A short description of data set [9]: Cmax in plasma after oral dose (10 mg/kg). It is filed as ADME, organism-based. More on the design: dose 10 mg/kg, route oral. A digest of the protocol: as §2
Data set [10] has as its system MT4. The data set is described as follows: In vitro for cytotoxicity in MT-4 lymphocytes in the absence of HIV infection. It is filed as functional. To be noted: Homo sapiens. A digest of the protocol: as §1
For data set [11], the system named is Human immunodeficiency virus 1. The data set is described as follows: Compound was tested in vitro for inhibition of cytopathic effect of HIV-1 3B in MT-4 lymphocytes. It is filed as functional, organism-based. A digest of the protocol:
as §3

Converted amounts (≈) assume the structure as drawn.

By CC50 is commonly meant the concentration that lowers cell viability or growth by half. A lower CC50 goes with harm at low concentration. Broadly, the bioavailability is the share of a dose that reaches the circulation, judged against a reference dose that is usually intravenous. A low value points to poor availability. What is called EC50 is the midpoint of the concentration-response curve. A low value points to an effect from little substance. As a reminder, the Cmax is the maximum level reached in the sampled fluid or tissue. As a reminder, the half-life is how long it takes for the measured level to halve. High values mean slow loss, low ones fast loss. One may read the IC50 as the point on the concentration scale where inhibition reaches its midpoint.

In [1], `CC(C)[C@H](NS(=O)(=O)N(C)Cc1ccccn1)C(=O)N[C@@H](Cc1ccccc1)[C@H](O)[C@H](O)[C@H](Cc1ccccc1)NC(=O)[C@H](NS(=O)(=O)N(C)Cc1ccccn1)C(C)C` had a CC50 of 65 µM. In addition, the bioavailability in [2] worked out at 11%. In data set [3], the EC50 was found to be 43 µM. This molecule came in with a Cmax in [4] of 1160 nM. Besides, the solubility in [5] was 40 µg/mL (≈ 46.1 µM). In data set [6], this molecule showed a half-life of 90 min. Also, the concentration for half-maximal inhibition (IC50) in [7] was 38 nM.
In turn, `CC(C)[C@H](NC(=O)N1CCN(C)CC1)C(=O)N[C@@H](Cc1ccccc1)[C@@H](O)[C@H](Cc1ccccc1)NC(=O)[C@H](NC(=O)OCc1ccccc1)C(C)C` gave a CC50 in data set [1] of 55 µM. Besides, the bioavailability in [2] worked out at 13%. Also, in [8], the 50% effective concentration (EC50) entry is “Not Active”. The same molecule came in with a Cmax in [4] of 250 nM. The solubility in data set [5] is 141 µg/mL (≈ 193 µM). Besides, the half-life in data set [6] was 66 min. In addition, the IC50 in [7] came out at 28 nM.
Take `CC(C)[C@H](NC(=O)N(C)Cc1ccccn1)C(=O)N[C@@H](Cc1ccccc1)C(O)[C@H](Cc1ccccc1)NC(=O)[C@H](NC(=O)N(C)Cc1ccccn1)C(C)C` (stereo partly specified): the Cmax in data set [9] was determined as 1500 nM. This molecule displayed a bioavailability in [2] of 11%. In addition, the EC50 in data set [3] stood at 25 µM. Also, the solubility in data set [5] was 167 µg/mL (≈ 218 µM). Also, in [10], the CC50 is greater than 100 µM. In [6], this molecule gave a half-life of 27 min. The IC50 in data set [7] amounted to 43 nM.
On to `CC(C)[C@H](NC(=O)N(C)Cc1cccnc1)C(=O)N[C@@H](Cc1ccccc1)[C@H](O)[C@H](O)[C@H](Cc1ccccc1)NC(=O)[C@H](NC(=O)N(C)Cc1cccnc1)C(C)C`, for which, in [9], the peak level (Cmax) was 520 nM. This molecule also had a bioavailability in data set [2] of 17%. The EC50 in data set [3] came to 1.4 µM. Besides, the solubility in data set [5] is 91 µg/mL (≈ 114 µM). Further, the CC50 in data set [10] is greater than 100 µM. Also, the half-life in [6] is 78 min. Also, in data set [7], the IC50 was less than 1 nM.
Consider `CC(C)[C@H](NC(=O)OCc1ccncc1)C(=O)N[C@@H](Cc1ccccc1)C(O)[C@H](Cc1ccccc1)NC(=O)[C@H](NC(=O)OCc1ccncc1)C(C)C` (stereo partly specified), for which the CC50 in data set [1] was greater than 100 µM. In data set [2], this molecule returned a bioavailability of 0.9%. Also, the midpoint of the response in data set [11], the EC50, lay at 10 µM. Besides, the highest level in [4] (Cmax) was 200 nM. For the same molecule, the solubility in data set [5] was 7.8 µg/mL (≈ 10.6 µM). In data set [6], this molecule gave a half-life of 34.2 min. In addition, in [7], the IC50 was determined as 26 nM.
`CC(C)[C@H](NS(=O)(=O)N(C)Cc1ccccn1)C(=O)N[C@@H](Cc1ccccc1)C(O)[C@H](Cc1ccccc1)NC(=O)[C@H](NS(=O)(=O)N(C)Cc1ccccn1)C(C)C` (stereo partly specified) returned a CC50 in [1] of 32 µM. Further, in data set [2], the bioavailability amounted to 21%. In data set [8], the EC50 entry is “Not Active”. This molecule also gave a Cmax in data set [4] of 2100 nM. Further, the solubility in data set [5] is 11 µg/mL (≈ 13.1 µM). Besides, the half-life in data set [6] was 84 min. Further, the IC50 in data set [7] was 1300 nM.
Consider `CC(C)[C@H](NC(=O)OCc1ccccn1)C(=O)N[C@@H](Cc1ccccc1)C(O)[C@H](Cc1ccccc1)NC(=O)[C@H](NC(=O)OCc1ccccn1)C(C)C` (stereo partly specified), for which, in [9], the Cmax came out at 1600 nM. In [2], this molecule returned a bioavailability of 19%. This molecule also showed an EC50 in [3] of 4.5 µM. Also, the solubility in data set [5] was 51 µg/mL (≈ 69 µM). The CC50 in data set [10] is 57 µM. The molecule also showed a half-life in [6] of 114 min. Also, the IC50 in data set [7] is 4.8 nM.
`CC(C)[C@H](NC(=O)OCc1cccnc1)C(=O)N[C@@H](Cc1ccccc1)C(O)[C@H](Cc1ccccc1)NC(=O)[C@H](NC(=O)OCc1cccnc1)C(C)C` (stereo partly specified) displayed a Cmax in data set [9] of 220 nM. The bioavailability in [2] stood at 2.1%. In addition, in data set [3], the EC50 came to 6.3 µM. Moreover, the solubility in data set [5] was 18 µg/mL (≈ 24.4 µM). The molecule further displayed a CC50 in [10] of 62 µM. The same molecule had a half-life in data set [6] of 18.6 min. The 50% inhibitory concentration (IC50) in data set [7] is 6.8 nM.

These data come from ChEMBL document CHEMBL1126582, “Symmetry-based inhibitors of HIV protease. Structure-activity studies of acylated 2,4-diamino-1,5-diphenyl-3-hydroxypentane and 2,5-diamino-1,6-diphenylhexane-3,4-diol” (J Med Chem, 1993).
